# Source: PubChem BioAssay (several laboratories)
# CD11b adhes enh: increases human CD11b/CD18 adhesion to fibrinogen; 93,000 tested, 0.07% active; activation, % at 10 µM; K562 CD11b/CD18 adhesion to fibrinogen, ATPlite luminescence; P05107+P11215;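 active = 10 µM primary screen giving 50% or more activity, confirmed by 40% or more on retest at that dose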
# tolC growth inh: E. coli tolC mutant growth inhibition; E. coli BW25113 tolC mutant growth, OD615; growth inhibition, % at 10 µM (by protocol); 65,000 tested, 2.2% active; AID 573;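 active = growth inhibition at or above a cutoff equal to the mean over every tested compound plus 3 SD, cut at about 60% in these data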;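 note: growth measured after 20 h incubation at 37 °C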
#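 Test system: tolC-deleted E. coli BW25113; medium: LB with kanamycin 50 µg/mL; compound: single-point testing at 10 µM; incubation: 20 h compound exposure of bacteria at 37 °C; signal: OD at 615 nm; evaluation: growth inhibition in percent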
# Phagocytosis inh: macrophage phagocytosis inhibition. 110,000 tested, 0.07% active. inhibition, % at 5 µM. J774A.1 macrophage IgG-bead phagocytosis, imaging;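 active = inhibition above the mean of the plate negative controls plus 5 SD, cut at about 13% in these data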;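 note: phagocytic index as fraction of beads internalized from green versus red external bead signal; plate controls were DMSO negative control for no effect and cytochalasin-D positive control for full effect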
# Ecoli WT expand: blocks growth of wild type E. coli BW25113; OD600 absorbance; growth inhibition, % at 100 µM; 98,000 tested, 0.15% active;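 active = growth inhibition above about 50% at one test dose, limit read from the data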;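 note: growth measured after 20 h incubation at 37 °C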
# CD11b adhes inh: inhibitors of human CD11b/CD18 binding to fibrinogen | inhibition, % at 10 µM | 93,000 tested, 0.54% active | P05107+P11215 | K562 CD11b/CD18 adhesion to fibrinogen, ATPlite luminescence; Mn2+ added to activate the integrin | AID 1497;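 active = primary inhibition of 50% or more at 10 µM, then 40% or more on retest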
# Starred values were filed as active, the others as inactive; · = no result given; + = active, no number. The sample as a whole holds a higher share of hits than the screen did.
SMILES,CD11b adhes enh,tolC growth inh,Phagocytosis inh,Ecoli WT expand,CD11b adhes inh
Cc1ccc(S(=O)(=O)N(C)c2ccc(C(=O)N3CCN(Cc4ccc5c(c4)OCO5)CC3)cc2)cc1,-9,·,0,-13,61*
Brc1ccc(CSc2nnc(-c3ccccn3)n2Cc2ccco2)cc1,-4,98*,1,-10,18
CSCCC(NC(=O)c1cccc([N+](=O)[O-])c1)C(=O)O (centres undefined),·,·,-8,·,·
CCCCNS(=O)(=O)c1ccc2nc(SCC(=O)Nc3sccc3C#N)[nH]c2c1,-8,51,1,1,102*
O=C(N/N=C\c1cccc(OC(=O)c2ccco2)c1)c1ccc2c(c1)OCO2,·,·,1,·,·
O=C(N/N=C/C(Br)=C\c1ccccc1)c1ccc2nc[nH]c2c1,·,·,0,·,·
Cc1ccccc1Cn1nc(C)c(NC(=O)c2noc3c2CC(C(C)(C)C)CC3)c1C (centres undefined),-4,74*,2,1,9
CC1CCC2C(C1)c1sc(=O)[nH]c1SC2(C)C (centres undefined),-2,63*,-1,14,7
c1cncc(-c2nc(N3CCCCCC3)c3ccccc3n2)c1,4,95*,2,0,-9
Cc1nnc(NC(=O)c2ccc(S(=O)(=O)N(C)Cc3ccccc3)cc2)o1,-4,74*,-4,-1,-10
COC(=O)c1cc(NS(=O)(=O)c2ccc(N3CCOCC3)c(N)c2)cc(C(=O)OC)c1,·,·,-6,·,·
CCCn1nc([N+](=O)[O-])c(C(C#N)c2nc3ccccc3o2)c(Cl)c1=O (centres undefined),-8,·,1,·,99*
O=C(N/N=C/c1ccc(OC(=O)c2ccccc2)c([N+](=O)[O-])c1)c1ccc(O)cc1,·,·,-6,·,·
O=C(O)CCn1cc(/C=C\C(=O)c2ccc(Cl)cc2)c(-c2cccc(Br)c2)n1,25,·,-10,·,53*
Cc1n[nH]c(C)c1S(=O)(=O)N(CC(=O)Nc1ccc2c(c1)OCCO2)c1ccc(C(C)C)cc1,-1,66*,1,-3,8
N#C/C(=C\C1CC=CCC1)c1nc2ccccc2[nH]1 (centres undefined),-7,64*,-2,-7,12
CCc1cc2c(N3CCN(c4ccccc4)CC3)ncnc2s1,-10,93*,1,-9,30
O=C(CCC(=O)OCc1ccc(C(=O)Oc2ccccc2)cc1)Nc1cccc2ccccc12,·,·,·,-16,·
CCOc1ccccc1CNC(=O)c1cc2oc3ccccc3c2n1CC,0,·,186*,-12,-20
CCCOC(=O)/C(C(N)=NCc1ccccc1)=C(\O)OCCC,0,62*,1,13,7
Cn1c(CN2CCN(C(=O)c3ccc(F)cc3)CC2)nc2cc([N+](=O)[O-])ccc21,1,·,·,·,24
CCC(=O)NC(=S)NNC(=O)c1ccc(OC)cc1,·,·,·,75*,·
C=CCOC(=O)/C(=C/c1cccc2ccccc12)NC(=O)c1ccccc1,·,·,-6,·,·
COc1ccc(-c2nc(-c3cccs3)c(-c3cccs3)[nH]2)cc1O,6,97*,-2,-5,11
COCCCNC(=O)c1cc2c(=O)n3cc(C)ccc3nc2nc1NCC1CCCO1 (centres undefined),0,·,-9,·,-4
SMILES,CD11b adhes enh,tolC growth inh,Phagocytosis inh,Ecoli WT expand,CD11b adhes inh
CCOC(=O)N1CCN(C(=O)c2sc3nc(-c4ccc(F)cc4)cn3c2C)CC1,0,4,0,9,-27
O=C(NC1CCCCC1)C12CC3CC(CC(Cl)(C3)C1)C2,-1,·,-4,·,4
CCCCC(=O)c1c(O)c2ccccc2oc1=O,-4,99*,-2,-1,8
CCC(c1nnc(SCC(=O)Nc2nnc(-c3ccccc3)o2)o1)N(C)C (centres undefined),1,-10,-2,-5,6
Cc1ccc(S(=O)(=O)N2C(=S)SCC2(C)C)cc1,-4,18,-1,1,-13
COc1ccccc1C(=O)Nc1nnc(-c2ccc(Cl)cc2)o1,·,44,·,·,·
CCn1nc([N+](=O)[O-])c(C(C#N)c2nc3cc(C(F)(F)F)ccc3s2)c(Cl)c1=O (centres undefined),-8,·,0,1,94*
CC1CCCCN1C(=O)c1cc(-c2ccc(Cl)c(Cl)c2)on1 (centres undefined),0,57,-2,-5,-8
CCOC(=O)N1CCc2c(sc(NC(=O)c3ccc(Cl)s3)c2C(N)=O)C1,-4,73*,0,-4,65
NS(=O)(=O)c1ccc(CCN=Cc2ccccc2O)cc1,·,·,-4,·,·
Cc1ccc(C(=O)NNC(=S)NC(=O)COc2ccccc2)cc1,-2,·,·,51*,20
c1ccc(Nc2ccccc2Nc2ccccn2)nc1,·,-2,·,11,·
